Measured values: ChEMBL document CHEMBL1649560, “Beta-lactamase-mediated beta-lactam resistance in Campylobacter species: prevalence of Cj0299 (bla OXA-61) and evidence for a novel beta-Lactamase in C. jejuni” (2009)
≈ marks a conversion by molar mass, not a printed value.

Experiments:
Type in all cases: functional
[1] = system: Campylobacter jejuni; test: Antibacterial activity against bla gene-positive and nitrocefin reaction-positive beta-lactamase harboring Campylobacter jejuni isolate P1730 by NCCLS agar doubling dilution method
How it was run: (§1)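 MICs by agar doubling dilution per the NCCLS (now CLSI) Campylobacter Working Group method. Isolates came from UK chicken flocks (feces, ceca or farm environment), 2000–2006. C. jejuni NCTC 11168 and C. coli NCTC 11366 served as control strains. The ampicillin resistance cutoff was 8 μg/ml; BSAC/CLSI Enterobacteriaceae guidelines were used for other agents.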

[2] = system: Campylobacter jejuni; test: Antibacterial activity against bla gene-negative and nitrocefin reaction-negative beta-lactamase harboring Campylobacter jejuni isolate P850 by NCCLS agar doubling dilution method
How it was run: (§2)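 MICs of β-lactams by agar doubling dilution following the NCCLS (CLSI) Campylobacter Working Group procedure, with C. jejuni NCTC 11168 and C. coli NCTC 11366 as controls. Isolates were from UK poultry flocks. β-Lactamase status was set by Cj0299 PCR (281-bp amplimer) and by a nitrocefin colour change of sonicated lysate within 5 min, or within 30 min on repeat.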

[3] = system: Campylobacter jejuni; test: Antibacterial activity against Campylobacter jejuni isolate P338 harboring blaOXA-61::cat gene by NCCLS agar doubling dilution method
How it was run: (§3)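 Agar doubling dilution MICs (NCCLS/CLSI Campylobacter Working Group method) against Cj0299-inactivated mutants. Mutants were made by transforming the C. jejuni isolate with pCI and selecting on Mueller-Hinton agar with 10 μg/ml chloramphenicol for 3–5 days. Chromosomal insertion was confirmed by PCR with Cj0299 and cat primers.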

[4] = system: Campylobacter coli; test: Antibacterial activity against bla gene-positive and nitrocefin reaction-positive beta-lactamase harboring Campylobacter coli isolate P321 by NCCLS agar doubling dilution method; how it was run: as §2
[5] = system: Campylobacter jejuni; test: Antibacterial activity against bla gene-negative and nitrocefin reaction-positive beta-lactamase harboring Campylobacter jejuni isolate P843 by NCCLS agar doubling dilution method; how it was run: as §2
[6] = system: Campylobacter jejuni; test: Antibacterial activity against bla gene-positive and nitrocefin reaction-positive beta-lactamase harboring Campylobacter jejuni isolate P316 by NCCLS agar doubling dilution method; how it was run: as §1
[7] = system: Campylobacter jejuni; test: Antibacterial activity against bla gene-positive and nitrocefin reaction-positive beta-lactamase harboring Campylobacter jejuni isolate P1093 by NCCLS agar doubling dilution method; how it was run: as §2
[8] = system: Campylobacter coli; test: Antibacterial activity against Campylobacter coli by NCCLS agar doubling dilution method
How it was run: (§4)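 MICs by agar doubling dilution following the NCCLS (CLSI) Campylobacter Working Group procedure, applied to ampicillin- and amoxicillin-resistant isolates from UK chicken flocks (2000–2006). C. jejuni NCTC 11168 and C. coli NCTC 11366 served as control strains. Resistance was called at an ampicillin cutoff of 8 μg/ml. Other agents were judged against Enterobacteriaceae guidelines (BSAC, CLSI).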

[9] = system: Campylobacter jejuni; test: Antibacterial activity against bla gene-positive and nitrocefin reaction-negative beta-lactamase harboring Campylobacter jejuni isolate P1698 by NCCLS agar doubling dilution method; how it was run: as §2
[10] = system: Campylobacter jejuni; test: Antibacterial activity against bla gene-positive and nitrocefin reaction-positive beta-lactamase harboring Campylobacter jejuni isolate P338 by NCCLS agar doubling dilution method; how it was run: as §1
[11] = system: Campylobacter jejuni; test: Antibacterial activity against bla gene-negative and nitrocefin reaction-negative beta-lactamase harboring Campylobacter jejuni isolate P1962 by NCCLS agar doubling dilution method; how it was run: as §2
[12] = system: Campylobacter coli; test: Antibacterial activity against bla gene-positive and nitrocefin reaction-positive beta-lactamase harboring Campylobacter coli isolate P1826 by NCCLS agar doubling dilution method; how it was run: as §2
[13] = system: Campylobacter jejuni; test: Antibacterial activity against bla gene-positive and nitrocefin reaction-positive beta-lactamase harboring Campylobacter jejuni isolate P1650 by NCCLS agar doubling dilution method; how it was run: as §2
[14] = system: Campylobacter jejuni; test: Antibacterial activity against bla gene-positive and nitrocefin reaction-positive beta-lactamase harboring Campylobacter jejuni isolate P1618 by NCCLS agar doubling dilution method; how it was run: as §2
[15] = system: Campylobacter jejuni; test: Antibacterial activity against bla gene-positive and nitrocefin reaction-positive beta-lactamase harboring Campylobacter jejuni isolate P285 by NCCLS agar doubling dilution method; how it was run: as §1
[16] = system: Campylobacter jejuni; test: Antibacterial activity against bla gene-positive and nitrocefin reaction-positive beta-lactamase harboring Campylobacter jejuni isolate P286 by NCCLS agar doubling dilution method; how it was run: as §1
[17] = system: Campylobacter jejuni; test: Antibacterial activity against bla gene-positive and nitrocefin reaction-negative beta-lactamase harboring Campylobacter jejuni isolate P1699 by NCCLS agar doubling dilution method; how it was run: as §2
[18] = system: Campylobacter jejuni; test: Antibacterial activity against bla gene-positive and nitrocefin reaction-negative beta-lactamase harboring Campylobacter jejuni NCTC 11168 by NCCLS agar doubling dilution method; how it was run: as §2
[19] = system: Campylobacter jejuni; test: Antibacterial activity against bla gene-negative and nitrocefin reaction-negative beta-lactamase harboring Campylobacter jejuni isolate P835 by NCCLS agar doubling dilution method; how it was run: as §2
[20] = system: Campylobacter jejuni; test: Antibacterial activity against Campylobacter jejuni isolate P270 harboring blaOXA-61::cat gene by NCCLS agar doubling dilution method
[21] = system: Campylobacter jejuni; test: Antibacterial activity against Campylobacter jejuni isolate P1093 harboring blaOXA-61::cat gene by NCCLS agar doubling dilution method; how it was run: as §3
[22] = system: Campylobacter jejuni; test: Antibacterial activity against bla gene-positive and nitrocefin reaction-positive beta-lactamase harboring Campylobacter jejuni isolate P790 by NCCLS agar doubling dilution method; how it was run: as §1
[23] = system: Campylobacter jejuni; test: Antibacterial activity against bla gene-positive and nitrocefin reaction-positive beta-lactamase harboring Campylobacter jejuni isolate P305 by NCCLS agar doubling dilution method; how it was run: as §1
[24] = system: Campylobacter coli; test: Antibacterial activity against bla-positive and beta-lactamase-weakly positive Campylobacter coli isolate P1627 by NCCLS agar doubling dilution method; how it was run: as §1
[25] = system: Campylobacter jejuni; test: Antibacterial activity against Campylobacter jejuni by NCCLS agar doubling dilution method; how it was run: as §4
[26] = system: Campylobacter jejuni; test: Antibacterial activity against bla gene-negative and nitrocefin reaction-positive beta-lactamase harboring Campylobacter jejuni isolate P854 by NCCLS agar doubling dilution method; how it was run: as §2

Work on `C[C@@H](O)[C@H]1C(=O)N2C(C(=O)O)=C(SCCNC=N)C[C@H]12` [IMIPENEM ANHYDROUS] yielded an MIC [1] of 0.015 µg/mL (≈ 0.0501 µM), an MIC [2] of 0.06 µg/mL (≈ 0.2 µM) and an MIC [3] of 0.03 µg/mL (≈ 0.1 µM). It also gave an MIC [4] of 0.12 µg/mL (≈ 0.401 µM), an MIC [5] of 0.06 µg/mL (≈ 0.2 µM) and an MIC [6] of 0.06 µg/mL (≈ 0.2 µM). The MIC [7] was 0.12 µg/mL (≈ 0.401 µM), the MIC50 [8] was 0.06 µg/mL (≈ 0.2 µM) and the MIC90 [8] was 0.12 µg/mL (≈ 0.401 µM). The MIC [9] was 0.06 µg/mL (≈ 0.2 µM), the MIC [10] was 0.06 µg/mL (≈ 0.2 µM) and the MIC [11] was 0.015 µg/mL (≈ 0.0501 µM). The MIC [12] was 0.03 µg/mL (≈ 0.1 µM), the MIC [13] was 0.06 µg/mL (≈ 0.2 µM) and the MIC [14] was 0.015 µg/mL (≈ 0.0501 µM). It also gave an MIC [15] of 0.015 µg/mL (≈ 0.0501 µM), an MIC [16] of 0.25 µg/mL (≈ 0.835 µM) and an MIC [17] of 0.03 µg/mL (≈ 0.1 µM). The MIC [18] was 0.03 µg/mL (≈ 0.1 µM), the MIC [19] was 0.06 µg/mL (≈ 0.2 µM) and the MIC [20] was 0.03 µg/mL (≈ 0.1 µM). The MIC [21] was 0.12 µg/mL (≈ 0.401 µM), the MIC [22] was 0.12 µg/mL (≈ 0.401 µM) and the MIC [23] was 0.06 µg/mL (≈ 0.2 µM). For the same compound, the MIC [24] was 0.12 µg/mL (≈ 0.401 µM), the MIC50 [25] was 0.03 µg/mL (≈ 0.1 µM) and the MIC90 [25] was 0.06 µg/mL (≈ 0.2 µM). For the same compound, the MIC [26] was 0.06 µg/mL (≈ 0.2 µM).
